# Measurements from ChEMBL document CHEMBL1146654, “3-(7-Azaindolyl)-4-arylmaleimides as potent, selective inhibitors of glycogen synthase kinase-3” (Bioorg Med Chem Lett, 2004).
# Columns and labels:
# [1] = target: T1, Protein kinase C beta type (Homo sapiens, UniProt P05771); assay: Inhibition of protein kinase C-betaII at 10 uM
# Target sequence in this assay (P05771 2-671 limits assumed): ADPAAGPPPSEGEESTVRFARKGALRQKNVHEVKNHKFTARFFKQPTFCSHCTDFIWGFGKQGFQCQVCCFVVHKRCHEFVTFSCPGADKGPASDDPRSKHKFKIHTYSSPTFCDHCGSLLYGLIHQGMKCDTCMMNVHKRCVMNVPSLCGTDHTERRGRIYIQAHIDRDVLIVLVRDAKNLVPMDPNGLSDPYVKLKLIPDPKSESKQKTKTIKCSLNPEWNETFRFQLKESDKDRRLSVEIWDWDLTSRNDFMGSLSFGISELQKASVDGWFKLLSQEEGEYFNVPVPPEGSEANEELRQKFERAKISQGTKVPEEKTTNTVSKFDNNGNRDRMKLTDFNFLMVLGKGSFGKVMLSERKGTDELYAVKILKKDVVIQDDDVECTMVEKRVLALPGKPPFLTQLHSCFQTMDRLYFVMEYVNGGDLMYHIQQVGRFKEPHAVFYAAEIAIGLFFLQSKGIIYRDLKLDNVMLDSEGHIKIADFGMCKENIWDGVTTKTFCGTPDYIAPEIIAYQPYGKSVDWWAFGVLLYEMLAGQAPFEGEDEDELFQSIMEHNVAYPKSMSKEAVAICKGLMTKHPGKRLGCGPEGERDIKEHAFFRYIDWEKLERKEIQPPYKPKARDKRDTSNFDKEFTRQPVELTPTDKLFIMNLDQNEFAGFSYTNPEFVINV
# [2] = target: T2, Protein kinase C alpha type (Homo sapiens, UniProt P17252); assay: Inhibitory activity of 10 uM compound against protein kinase C-alpha using histone as substrate
# [3] = target: T3, Protein kinase C gamma type (Homo sapiens, UniProt P05129); assay: Inhibitory activity of 10 uM compound against protein kinase C-gamma using histone as substrate
# [4] = target: T1, Protein kinase C beta type; assay: Inhibitory concentration against human protein kinase C-betaII using histone as substrate
# Target sequence in this assay (P05771 whole entry): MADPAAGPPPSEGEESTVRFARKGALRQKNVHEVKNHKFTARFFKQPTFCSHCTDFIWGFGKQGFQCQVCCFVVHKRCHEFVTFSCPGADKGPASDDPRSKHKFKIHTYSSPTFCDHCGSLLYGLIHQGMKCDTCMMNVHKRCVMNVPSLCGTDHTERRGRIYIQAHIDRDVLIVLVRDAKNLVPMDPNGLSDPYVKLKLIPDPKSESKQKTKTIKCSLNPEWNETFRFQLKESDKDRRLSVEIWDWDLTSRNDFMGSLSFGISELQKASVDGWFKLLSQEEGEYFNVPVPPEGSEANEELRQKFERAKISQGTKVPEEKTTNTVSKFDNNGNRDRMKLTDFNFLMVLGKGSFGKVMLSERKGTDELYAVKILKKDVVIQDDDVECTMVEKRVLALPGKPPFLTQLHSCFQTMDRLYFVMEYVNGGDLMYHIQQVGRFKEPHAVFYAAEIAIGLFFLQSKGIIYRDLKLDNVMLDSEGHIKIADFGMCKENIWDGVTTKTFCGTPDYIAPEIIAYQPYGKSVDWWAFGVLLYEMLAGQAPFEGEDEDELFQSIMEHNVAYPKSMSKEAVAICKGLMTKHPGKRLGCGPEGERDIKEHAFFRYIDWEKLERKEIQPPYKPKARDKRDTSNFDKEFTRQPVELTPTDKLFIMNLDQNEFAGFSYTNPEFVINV
# [5] = target: Glycogen synthase kinase-3 beta (Homo sapiens, UniProt P49841); assay: Effective concentration of compound against glycogen synthase kinase-3 in HEK293 cells; assay type: functional, cell-based
# Procedure, shortened: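 HEK293 cells exposed to compound; glycogen synthase activity then measured in cell extracts as ¹⁴C-UDP glucose incorporation into glycogen. EC₅₀ averaged from triplicate determinations.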
# [6] = target: T2, Protein kinase C alpha type; assay: Inhibitory concentration against protein kinase C-alpha using histone as substrate
# [7] = target: T3, Protein kinase C gamma type; assay: Inhibition of protein kinase C-gamma
# Glycogen synthase kinase-3 beta, sequence (P49841 whole entry): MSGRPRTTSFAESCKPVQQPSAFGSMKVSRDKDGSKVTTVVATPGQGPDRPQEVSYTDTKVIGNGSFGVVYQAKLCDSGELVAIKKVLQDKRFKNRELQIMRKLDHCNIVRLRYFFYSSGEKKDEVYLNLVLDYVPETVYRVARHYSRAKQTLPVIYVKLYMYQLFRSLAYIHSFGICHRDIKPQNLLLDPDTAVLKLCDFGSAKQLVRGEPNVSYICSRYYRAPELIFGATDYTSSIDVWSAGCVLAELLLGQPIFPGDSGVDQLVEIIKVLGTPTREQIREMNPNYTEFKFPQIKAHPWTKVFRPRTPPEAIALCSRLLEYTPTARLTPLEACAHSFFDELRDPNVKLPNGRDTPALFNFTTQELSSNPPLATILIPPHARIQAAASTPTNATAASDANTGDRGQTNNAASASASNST
SMILES,inhibition [1] [%],inhibition [2] [%],inhibition [3] [%],IC50 [4] [µM],EC50 [5] [µM],IC50 [6] [µM],IC50 [7] [µM]
O=C1NC(=O)C(c2cn(CCCO)c3ncccc23)=C1c1ccccn1,< 50,< 50,< 50,,,,
COc1ccccc1C1=C(c2cn(CCCO)c3ncccc23)C(=O)NC1=O,,50,< 50,1.44,,,
[Cl-].[Li+] [CHLOROLITHIUM],,,,,> 3000,,
O=C1NC(=O)C(c2cn(CCCO)c3ncccc23)=C1c1ccc(F)cc1Cl,,,< 50,2.38,,4.5,
COc1ccccc1C1=C(c2cn(CCCNC=O)c3ncccc23)C(=O)NC1=O,,< 50,,2.73,,,8.7
O=C1NC(=O)C(c2cn(CCCO)c3ncccc23)=C1c1ccccc1C(F)(F)F,,50,50,1.85,,,
COc1ccccc1C1=C(c2cn(CCCNS(N)(=O)=O)c3ncccc23)C(=O)NC1=O,,< 50,,0.89,,,6
COc1ccccc1C1=C(c2cn(CCCNS(C)(=O)=O)c3ncccc23)C(=O)NC1=O,,,,1.88,,4.7,8.6
O=C1NC(=O)C(c2cn(CCCO)c3ncccc23)=C1c1cccc2ccccc12,,,50,0.27,,3.6,
CN(C)CCCn1cc(C2=C(c3cccc4ccccc34)C(=O)NC2=O)c2cccnc21,,,,0.24,,1.4,2.8
COc1ccccc1C1=C(c2cn(CCCN)c3ncccc23)C(=O)NC1=O,,50,< 50,1.1,,,
O=C1NC(=O)C(c2cn(CCCO)c3ncccc23)=C1c1cccs1,< 50,< 50,< 50,,,,
O=C1NC(=O)C(c2cn(CCCO)c3ncccc23)=C1c1ccccc1Cl,,,,0.73,,4.4,5.5
CCn1cc(C2=C(c3cn(CCCO)c4ncccc34)C(=O)NC2=O)c2cccnc21,,< 50,< 50,1.07,,,
CN(C)CCCn1cc(C2=C(c3ccccc3Cl)C(=O)NC2=O)c2cccnc21,,,,1.16,,4,3.6
